HIF act: HIF pathway transcriptional activation; AID 1910; hit rate 0.32% among 300,000; U2OS HRE-luciferase reporter, luminescence; normalized: DMSO 0%, desferrioxamine 100%; activation, % at 7.5 µM (by protocol);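 active means mean activation of at least 10% of the iron chelator positive control signal, with at least half of replicates also reaching 10%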
Calb FLC: C. albicans growth modulation with fluconazole; C. albicans CaCi-2 (fluconazole-resistant clinical isolate) + fluconazole, Alamar Blue growth, 48 h; growth inhibition, % (no concentration beside the values); hit rate 0.57% among 300,000;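 active means growth inhibition above about 58% in most replicates, limit read from the data, passing the limit was not always enough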;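 further: all wells also contain fluconazole at 8 µg/ml as a sub-toxic cotreatment; 0% = median of DMSO wells and 100% = median of geldanamycin control wells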
CSC inhib: blocks cancer stem cells; cancer stem cell-like cells viability, luminescence; inhibition, % at 7.5 µM; hit rate 1.1% among 300,000; AID 2717; in the data active means inhibition above about 75%; tested in HMLE shEcad cells
T cruzi repl: T. cruzi replication inhibition; T. cruzi beta-gal in NIH3T3, luminescence, 90 h; inhibition, % (no concentration beside the values); hit rate 1.4% among 300,000; AID 1885;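 active means mean inhibition across valid replicates above about 55%, limit read from the data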;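 further: signal also drops with host cell toxicity which is not excluded here; 0% = plate median of DMSO wells and 100% = zero luminescence signal; higher percent means less beta-gal luminescence so fewer parasites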
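Incubation – ≥90 h infection period, 3 h prior cell attachment · System – NIH/3T3 fibroblasts plus reporter T. cruzi · Doses – compound pinned at 50 nL/well, DMSO · Read-out basis – percent inhibition of parasite-derived β-gal signal · Signal – luminescent β-galactosidase signal after 60 min lysis · Also added – 5000 T. cruzi trypomastigotes/well · Medium – Low-serum DMEM with 2% FBS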
PolyA inhibitor: yeast polyadenylation inhibition; hit rate 0.02% among 300,000; activity score, % at 12 µM; S. cerevisiae SKY197-pL101 polyadenylation reporter, beta-gal luminescence; efflux-impaired pdr1/pdr3 knockout yeast; score 100 = 6 SD above DMSO;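 active means lowest replicate activity score at least 50, where 100 means six control SD above control mean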;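 further: yeast exposed to compound for 9 h at 30 °C; higher score means more reporter readthrough which indicates perturbed polyadenylation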
Beta apoptosis: beta cell apoptosis inhibition; protection from apoptosis, % (test concentration not listed); INS-1E cytokine-induced death, ATP luminescence, 48 h; percent of positive-control rescue, neutral wells zero; hit rate 0.8% among 300,000;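 active means Every replicate reaches about 75%, or at least half do and their mean reaches it too, limit read from the data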;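 further: 0% = cytokine-treated negative control wells and 100% = positive control rescue; higher means more ATP so stronger rescue from cytokine killing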
An asterisk follows results filed as active; · = no result shown. Most compounds without a hit are left out; they make up all but 3.1% or so of the library.

SMILES | HIF act | Calb FLC | CSC inhib | T cruzi repl | PolyA inhibitor | Beta apoptosis
COc1cc(OC)cc(-c2c(-c3cccs3)c3cc(-c4ccn[nH]4)ccc3n2C)c1 | · | · | 87.1* | · | · | 3.1
Cc1c(Cl)c([N+](=O)[O-])nn1CCCC(=O)NC1CCCCC1 | -0.5 | 4.3 | -8.0 | -3.7 | 23.8 | 3.0
CCCCCCOC(=O)C[N+](C)(C)CCOC1CC2CCC1(C)C2(C)C (stereo not drawn) | -0.3 | 102.9* | -6.0 | 72.0* | 0.2 | 123.1*
Cc1ccc(NC(=O)C(=O)NCCCN2CCOCC2)c(C)c1 | -0.5 | -0.5 | -2.9 | -2.9 | 7.4 | -4.1
Nc1c(S(=O)(=O)c2cccc(Cl)c2)c2nc3ccccc3nc2n1/N=C/c1ccc(O)c(O)c1 | 0.6 | 85.3* | -9.7 | 62.0* | 6.1 | 51.2
Cc1ccccc1COc1cccc(/C=N/NC(=O)c2nnn(-c3nonc3N)c2C)c1 | -0.3 | -7.7 | -0.9 | -7.5 | 13.0 | 10.3
O=C(NNc1ccc(C2CCCCC2)cc1)C(O)(c1ccccc1)c1cccs1 (stereo not drawn) | 0.3 | 16.6 | · | 33.0 | 7.4 | 9.1
O=C(NCC1CCCO1)c1cc(-c2ccc(F)cc2)no1 (stereo not drawn) | 13.7* | 7.6 | 5.8 | -13.7 | -2.0 | 15.1
CCc1ccc(-c2cc(C(=O)N3N=C(C(F)F)CC3(O)C(F)F)c3ccccc3n2)cc1 (stereo not drawn) | -0.4 | 24.9 | 88.7* | 59.0* | 1.6 | 13.7
O=C(NCCN1CCOCC1)C(=O)NCC1OCCCN1S(=O)(=O)c1cc(F)ccc1F (stereo not drawn) | -0.2 | -0.4 | 0.9 | -5.6 | -5.9 | -6.1
O=[N+]([O-])c1ccccc1/C=C/C=N/Nc1nc(N2CCCCC2)nc(N2CCCCC2)n1 | -0.4 | -7.4 | -15.0 | 24.1 | -1.5 | 2.0
CC(Cc1ccccc1)NC(=O)CN1C(=O)c2ccccc2S1(=O)=O (stereo not drawn) | 0.6 | -3.7 | -17.2 | -8.6 | -3.9 | ·
O=C1/C(=C\c2cc([N+](=O)[O-])ccc2O)SC(=S)N1Cc1ccc(Cl)cc1 | 0.0 | 85.5* | 104.4* | -1.3 | -32.7 | 4.0
CN1/C(=C\C(=O)c2cccnc2)C(C)(C)c2ccccc21 | 0.2 | 8.0 | -8.5 | 6.2 | -10.9 | -8.4
O=C(NCc1ccccc1F)C(=O)NCC1CCCN1S(=O)(=O)c1cccs1 (stereo not drawn) | 0.0 | -1.5 | -15.5 | 10.3 | -26.1 | -5.0
CCn1nc(NS(=O)(=O)c2ccccc2)c2cc3cccc(C)c3nc21 | 0.1 | 72.8 | -9.8 | -4.8 | 1.9 | -7.1
CCCCN(C(=O)c1ccc2c(c1)OCO2)c1ccccc1 | 0.0 | -0.2 | -9.3 | -1.2 | -4.2 | -0.4
CCN(CC)S(=O)(=O)c1ccc(C(C)NC(=O)Cc2c[nH]c3ccccc23)cc1 (stereo not drawn) | 0.0 | 6.9 | -8.3 | 13.4 | -0.2 | -6.2
O=C1CN(C(=O)COC(=O)CCC(=O)c2ccc(F)cc2)c2ccccc2N1 | · | · | 0.0 | · | · | 1.6
Cc1ccc(C2CC(c3cccs3)=NN2C(=O)CSc2nc(=O)n3ccc(C)cc3n2)cc1 (stereo not drawn) | -0.2 | -1.6 | 6.1 | 60.4* | -2.3 | -0.9
O=C(/C=C/c1cccs1)Nc1cccc(NC(=O)/C=C/c2cccs2)n1 | 1.5 | 2.8 | 6.0 | 42.8 | -15.3 | 18.6
COC(=O)c1sc(NC(=O)C2c3ccccc3Oc3ccccc32)c(C(=O)OC)c1C | -0.3 | 4.2 | 16.4 | 9.6 | -14.8 | 115.5*
CCCC(/C=C/c1ccc(OC(C)=O)cc1)=C1/c2ccccc2C(=O)N1c1ccccc1 | · | · | 112.0* | · | · | -3.4
CCC(=O)Oc1ccc(C(=O)Nc2ccc([N+](=O)[O-])cc2)cc1 | 3.6 | -25.9 | 2.2 | -12.3 | -5.7 | -1.3
Cc1ccc(NC(=O)CN2C(=O)N/C(=C\c3ccco3)C2=O)cc1 | · | · | -5.0 | · | · | -1.7
Cc1nc2ccc(NS(=O)(=O)c3ccc4c(c3)OCCO4)cc2s1 | 1.1 | -3.4 | 8.3 | -21.6 | -11.2 | 123.0*
Cc1cccc(Cn2c(O)c(N=NC(=S)Nc3ccccc3F)c3ccccc32)c1 | -0.5 | 113.8* | -2.5 | 60.2* | 0.5 | 40.5
CCOC(=O)/C(=N/Nc1ccccc1)c1csc(Nc2ccccc2)n1 | 0.2 | -26.7 | 107.3* | 61.5* | -15.0 | 16.2
Cc1ccc(C)c(-c2nnc(NC(=O)c3ccco3)o2)c1 | -0.4 | 83.0* | -2.4 | 0.3 | -12.9 | 0.8
CN(C)c1nc(-c2ccccn2)nnc1-c1ccccc1 | 105.3* | -2.2 | -9.5 | 50.1 | -6.4 | 5.1

Compound activity (PubChem)
